Converted amounts (≈) assume the structure as drawn. Some results are limits rather than exact numbers.

Among the data in ChEMBL document CHEMBL1152308, “Cytotoxic phenanthrenequinones and 9,10-dihydrophenanthrenes from Calanthe arisanensis” (J Nat Prod, 2009) are EC50 values, retold here.

Common to all, as to format: functional, cell-based
In one experiment the test system is A549. The experiment is described as follows: Cytotoxicity against human A549 cells after 3 days by sulforhodamine B assay. The conditions noted are these: A549, 72 h. In a few lines: (§1)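 Freshly trypsinized cells seeded at 5000 per well; compounds added from DMSO-diluted stock. Cells grown in RPMI-1640 with 25 mM HEPES, 0.25% sodium bicarbonate, 10% FBS and 100 μg/mL kanamycin. After three days, attached cells fixed with cold 10% TCA and stained with 0.4% SRB. Bound dye solubilized and absorbance read at 562 nm. EC50 (50% growth reduction) averaged from at least three independent determinations.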

The next experiment relates to PC-3. Put plainly: Cytotoxicity against human PC3 cells after 3 days by sulforhodamine B assay. The conditions noted are these: PC-3, 72 h. In a few lines: as §1
(In general: In SRB staining, fixed cells bind dye roughly in proportion to their protein.)

For the next experiment, the system named is DU-145. The experiment is described as follows: Cytotoxicity against human DU145 cells after 3 days by sulforhodamine B assay. The conditions noted are these: DU-145, 72 h. The gist of the method: as §1
A further experiment has as its system HCT-8. Put plainly: Cytotoxicity against human HCT8 cells after 3 days by sulforhodamine B assay. The conditions noted are these: HCT-8, 72 h. The gist of the method:
as §1

In another experiment the test system is MCF7. The experiment is described as follows: Cytotoxicity against human MCF7 cells after 3 days by sulforhodamine B assay. The conditions noted are these: MCF7, 72 h. The gist of the method: as §1
In another experiment the test system is KB. The experiment is described as follows: Cytotoxicity against human KB cells after 3 days by sulforhodamine B assay. The conditions noted are these: 72 h. The gist of the method:
as §1

The nature of experiment [1]: Cytotoxicity against human KBVIN cells after 3 days by sulforhodamine B assay. The conditions noted are these: 72 h. The gist of the method:
as §1

Usually EC50 stands for the concentration that produces a half-maximal response. As for `COC1=CC(=O)c2ccc3cc(OC)c(O)c(OC)c3c2C1=O` [CALANQUINONE B], the EC50 in the experiment with A549 was 4.54 µg/mL; in the experiment on PC-3, 1.55 µg/mL (≈ 4.93 µM); with DU-145, 6.45 µg/mL (≈ 20.5 µM); with HCT-8, 4.56 µg/mL; in the experiment on MCF7, 1.81 µg/mL; with KB, 6.46 µg/mL (≈ 20.6 µM). The same compound registered an EC50 in experiment [1] of 13.3 µg/mL (≈ 42.3 µM).
Turning to `COc1cc(O)c(-c2c(O)cc(OC)c3c2ccc2cc(O)ccc23)c2c1-c1ccc(O)cc1CC2` [CIRRHOPETALANTHRIN], the EC50 is 11.2 µM in the experiment on A549, 7.3 µM in the experiment on HCT-8 and 12.5 µM with MCF7.
With `COc1cc(O)c2c(c1)CCc1ccc(O)c(OC)c1-2` [CALANPHENANTHRENE A], the EC50 in the experiment on A549 is 7.71 µg/mL; in the experiment with PC-3, 7.06 µg/mL (≈ 25.9 µM); with DU-145 it was 13.2 µg/mL (≈ 48.5 µM); in the experiment with HCT-8, 6.73 µg/mL; with MCF7 it was 6.52 µg/mL; in the experiment on KB it was 11.8 µg/mL (≈ 43.3 µM). In experiment [1], the midpoint of the response, the EC50, lay at 5.48 µg/mL (≈ 20.1 µM).
Consider `COc1cc2c(c(OC)c1O)C1=C(CC2)C(=O)C=CC1=O` [CALANQUINONE C], for which the EC50 was 3.58 µg/mL in the experiment with A549; 2.07 µg/mL (≈ 7.23 µM) in the experiment on PC-3; 4.34 µg/mL (≈ 15.2 µM) in the experiment on DU-145; 4.14 µg/mL in the experiment with HCT-8; 2.12 µg/mL in the experiment on MCF7; 2.97 µg/mL (≈ 10.4 µM) with KB. For the same compound, the EC50 in experiment [1] is 4.68 µg/mL (≈ 16.3 µM).
In the case of `COc1cc2c(c(OC)c1OC)-c1c(O)ccc(O)c1CC2` [CALANHYDROQUINONE C], the EC50 in the experiment on A549 stood at 2.36 µg/mL; with PC-3, 0.85 µg/mL (≈ 2.81 µM); in the experiment on DU-145 it was 3.78 µg/mL (≈ 12.5 µM); with HCT-8, 3.96 µg/mL; in the experiment on MCF7, 1.7 µg/mL; in the experiment with KB it was 2.86 µg/mL (≈ 9.46 µM). Further, the EC50 in experiment [1] came to 4.73 µg/mL (≈ 15.6 µM).
`CC(=O)O[C@H]1C(=O)[C@@]2(C)[C@H]([C@H](OC(=O)c3ccccc3)[C@]3(O)C[C@H](OC(=O)[C@H](O)[C@@H](NC(=O)c4ccccc4)c4ccccc4)C(C)=C1C3(C)C)[C@]1(OC(C)=O)CO[C@@H]1C[C@@H]2O` [PACLITAXEL]: the EC50 in the experiment on A549 was under 0.005 µg/mL; in the experiment on PC-3, 0.0097 µg/mL (≈ 0.0114 µM); in the experiment on DU-145, under 0.005 µg/mL; with HCT-8, 0.21 µg/mL; in the experiment with MCF7, 0.0072 µg/mL; in the experiment with KB it was under 0.005 µg/mL. This compound gave an EC50 in experiment [1] of 2.16 µg/mL (≈ 2.53 µM).
As for `COc1cc(O)c(-c2c(O)cc(OC)c3c2CCc2cc(O)ccc2-3)c2c1-c1ccc(O)cc1CC2`, the half-maximal effective concentration (EC50) in the experiment on A549 was 4.61 µg/mL; in the experiment with PC-3 it was 5.37 µg/mL (≈ 11.1 µM); in the experiment on DU-145 it was 4.11 µg/mL (≈ 8.52 µM); in the experiment with HCT-8, 4.6 µg/mL; in the experiment with MCF7, 3.5 µg/mL; in the experiment with KB it was 4.4 µg/mL (≈ 9.12 µM). This compound also had an EC50 in experiment [1] of 3.96 µg/mL (≈ 8.21 µM).
As for `COC1=CC(=O)c2ccc3cc(OC)c(OC)cc3c2C1=O` [SPHENONE A], the EC50 in the experiment on KB worked out at 2.7 µg/mL (≈ 9.05 µM).
With `COc1c(O)cc2c(c1OC)-c1c(O)ccc(O)c1CC2` [CALANHYDROQUINONE B], the half-maximal effective concentration (EC50) in the experiment with A549 turned out to be 4.07 µg/mL; in the experiment on PC-3 it was 2.62 µg/mL (≈ 9.09 µM); in the experiment with DU-145 it was 5.46 µg/mL (≈ 18.9 µM); in the experiment on HCT-8 it was 5.16 µg/mL; with MCF7, 3.28 µg/mL; in the experiment on KB it was 3.75 µg/mL (≈ 13 µM). Further, the EC50 in experiment [1] amounted to 5.24 µg/mL (≈ 18.2 µM).
For `COc1cc2ccc3cccc(O)c3c2c(OC)c1O` [BULBOPHYLLANTHRIN], the concentration for a half-maximal effect (EC50) in the experiment on A549 was 5.06 µg/mL; in the experiment with PC-3, 3.38 µg/mL (≈ 12.5 µM); in the experiment with DU-145 it was 8.29 µg/mL (≈ 30.7 µM); with HCT-8, 5.26 µg/mL; with MCF7, 3.26 µg/mL; with KB, 5.63 µg/mL (≈ 20.8 µM). The compound further showed an EC50 in experiment [1] of 6.99 µg/mL (≈ 25.9 µM).
Consider `COc1cc(O)cc2c1-c1ccc(O)cc1CC2`, for which the EC50 in the experiment on A549 amounted to 5.05 µg/mL; in the experiment on PC-3, 2.82 µg/mL (≈ 11.6 µM); in the experiment on DU-145, 4.79 µg/mL (≈ 19.8 µM); in the experiment on HCT-8 it was 3.84 µg/mL; in the experiment on MCF7, 1.8 µg/mL; with KB, 3.4 µg/mL (≈ 14 µM). The compound also gave an EC50 in experiment [1] of 7.92 µg/mL (≈ 32.7 µM).
As for `COc1cc2c(c(OC)c1O)-c1c(O)ccc(O)c1CC2` [CALANHYDROQUINONE A], the EC50 is 3.58 µg/mL with A549; 2.52 µg/mL (≈ 8.74 µM) in the experiment on PC-3; 5.84 µg/mL (≈ 20.3 µM) in the experiment on DU-145; 4.57 µg/mL in the experiment on HCT-8; 2.31 µg/mL in the experiment on MCF7; 3.47 µg/mL (≈ 12 µM) in the experiment on KB. The same compound had an EC50 in experiment [1] of 5.37 µg/mL (≈ 18.6 µM).
Turning to `COC1=CC(=O)c2ccc3ccccc3c2C1=O` [ANNOQUINONE A], a half-maximal effect with KB (EC50) was put at 0.16 µg/mL (≈ 0.672 µM).
On to `COc1cc2c(cc1O)CCc1cc(O)cc(OC)c1-2`, for which the EC50 was determined as 4.24 µg/mL in the experiment with A549; 2.67 µg/mL (≈ 9.81 µM) with PC-3; 5.38 µg/mL (≈ 19.8 µM) in the experiment with DU-145; 4.55 µg/mL in the experiment on HCT-8; 2.59 µg/mL with MCF7; 3.9 µg/mL (≈ 14.3 µM) with KB. The compound also had a half-maximal effective concentration (EC50) in experiment [1] of 5.84 µg/mL (≈ 21.4 µM).
On to `COC1=CC(=O)c2ccc3cc(OC)c(OC)c(O)c3c2C1=O` [CALANQUINONE A], for which the EC50 in the experiment with A549 was 0.19 µg/mL; in the experiment on PC-3 it was 0.16 µg/mL (≈ 0.509 µM); in the experiment with DU-145, 0.34 µg/mL (≈ 1.08 µM); in the experiment with HCT-8 it was 0.2 µg/mL; in the experiment with MCF7, under 0.02 µg/mL; in the experiment with KB it was 0.32 µg/mL (≈ 1.02 µM). In experiment [1], this compound yielded an EC50 of 0.45 µg/mL (≈ 1.43 µM).
